Bioassay records as filed in PubChem.
TRPC6 activator: activators of mouse TRPC6 channel; Q61143; HEK293-TRPC6 membrane potential dye fluorescence; hits give high values; B-score at 10 µM; 310,000 compounds, 0.13% hits;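 active = B-score of the integrated fluorescence ratio above library mean plus 3 SD, and starting fluorescence ratio within library mean plus 5 SD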;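 also: higher score means more depolarization so channel activation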
Target sequence (Q61143 whole entry, looked up): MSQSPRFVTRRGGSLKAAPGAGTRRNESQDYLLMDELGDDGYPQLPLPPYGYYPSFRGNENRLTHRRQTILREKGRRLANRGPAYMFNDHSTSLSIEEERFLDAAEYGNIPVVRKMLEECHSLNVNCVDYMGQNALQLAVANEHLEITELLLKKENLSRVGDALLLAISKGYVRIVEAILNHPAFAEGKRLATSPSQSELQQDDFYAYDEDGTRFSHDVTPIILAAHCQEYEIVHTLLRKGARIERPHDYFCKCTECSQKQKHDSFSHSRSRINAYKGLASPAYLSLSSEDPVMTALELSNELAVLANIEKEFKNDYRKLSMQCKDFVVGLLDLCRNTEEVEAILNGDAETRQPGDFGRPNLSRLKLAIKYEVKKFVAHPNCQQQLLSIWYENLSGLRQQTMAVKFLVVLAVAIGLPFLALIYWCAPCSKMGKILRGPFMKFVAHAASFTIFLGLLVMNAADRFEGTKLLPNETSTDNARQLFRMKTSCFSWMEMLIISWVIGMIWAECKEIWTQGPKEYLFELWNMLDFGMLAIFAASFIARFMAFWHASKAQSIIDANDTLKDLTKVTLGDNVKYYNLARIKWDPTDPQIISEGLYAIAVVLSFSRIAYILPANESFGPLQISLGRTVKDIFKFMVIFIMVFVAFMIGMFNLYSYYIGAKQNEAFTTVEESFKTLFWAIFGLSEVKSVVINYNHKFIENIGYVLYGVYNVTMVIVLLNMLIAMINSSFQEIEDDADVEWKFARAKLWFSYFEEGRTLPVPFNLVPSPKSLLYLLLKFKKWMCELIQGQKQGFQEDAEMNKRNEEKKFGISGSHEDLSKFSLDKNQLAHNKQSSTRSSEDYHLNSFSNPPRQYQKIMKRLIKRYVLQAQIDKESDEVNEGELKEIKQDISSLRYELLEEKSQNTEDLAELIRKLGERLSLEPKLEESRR
TRPC4 block: inhibitors of mouse TRPC4 channel. AID 2247. HEK293 TRPC4beta/mu-opioid, DAMGO-evoked Fluo4 calcium flux; hits give low values. 300,000 compounds, 0.39% hits. Q9QUQ5. B-score at 10 µM;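 active = B-score over 3 SD under the library average, no early fluorescence shift, positive overall ratio signal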
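Test system – stable TRPC4beta/mu-opioid receptor HEK293 cells · Probe or stimulus – DAMGO, a submaximal dose followed by a maximal one · Dosing – one concentration per compound · Signal – Fluo4 calcium fluorescence by kinetic imaging, 5 s 1 Hz baseline · Evaluation – per-well B score of integrated baseline-normalized Fluo4 ratio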
TRPC4 potent: TRPC4 (mouse) allosteric potentiation. Q9QUQ5. HEK293 TRPC4beta/mu-opioid, DAMGO EC20, Fluo-4 Ca2+ flux; hits give high values. B-score at 10 µM. 310,000 compounds, 0.42% hits. AID 2227;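 active = B-score of calcium response area above 5 SD of library B-scores, with initial fluorescence ratio within 5 SD of library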;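 also: B-score of integrated fluorescence ratio over time as area under calcium response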
TRPC4 act: TRPC4 (mouse) channel activation; AID 2237; HEK293 TRPC4beta/mu-opioid, Fluo4 calcium fluorescence; hits give high values; 310,000 compounds, 0.49% hits; B-score at 10 µM;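 active = B-score above 5 SD of library B-scores, and initial fluorescence ratio not above library mean plus 5 SD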;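 also: positive B-score marks a calcium rise read as TRPC4 activation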
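Assay system – TRPC4beta and mu-opioid receptor HEK293 stable cells · Measured by – Fluo4 fluorescence, kinetic · Schedule – dye loading 45 min room temperature, 110 s kinetic read · Read-out – B-scored integrated calcium fluorescence ratio · Controls – buffer and maximal DAMGO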
TRPC6 inhibitor: mouse TRPC6 channel inhibition; Q61143; HEK293-TRPC6, membrane potential dye, ACh-evoked depolarization; hits give low values; B-score at 10 µM; 310,000 compounds, 1.1% hits; AID 2553;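 active = B-score under library mean minus 3 SD, initial fluorescence not abnormally high, positive integrated signal ratio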;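 also: B-score derived from integrated fluorescence ratio over the kinetic read; more negative B-score means stronger inhibition of depolarization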
An asterisk follows results filed as active; i = inactive. This is a sample that favours compounds with a hit; in the whole collection about 2.3% have one here.

SMILES	TRPC6 activator	TRPC4 block	TRPC4 potent	TRPC4 act	TRPC6 inhibitor
COc1ccccc1N(C)S(=O)(=O)c1ccc(C(=O)NC(C)c2ccccc2)cc1 (centres undefined)	i	i	i	i	i
CCOC(=O)CN1C(=O)C(=O)N(Cc2cccc(C)c2)C1=O	i	i	i	i	i
Oc1ccc(Nc2ccnc3cc(Cl)ccc23)cc1	i	i	i	i	i
O=C(Nc1ccccc1F)N1CCc2ccccc2C1	i	i	i	i	i
O=C(NC1CCN(Cc2ccccc2)CC1)c1cccc(S(=O)(=O)Nc2cc(C(F)(F)F)ccc2Cl)c1	i	i	21*	i	i
CCC(C(=O)OCC(=O)Nc1c(Cl)cccc1Cl)c1ccccc1 (centres undefined)	i	i	i	i	i
CC(C)(C)C#CCn1c(/C=[N+](\[O-])C2CCCCC2)nc2ccccc21	i	i	i	i	i
CC1(C)CC(=O)C(C=NCCN2CCN(C3CC(=O)N(c4ccc(F)cc4)C3=O)CC2)=C(O)C1 (centres undefined)	i	i	i	i	i
COc1cc(NC(=O)c2cc(CC(C)C)on2)c(OC)cc1Cl	i	i	10*	i	i
COCC(=O)NC1CC2CCCC(C1)N2Cc1ccccc1 (centres undefined)	i	i	i	i	i
OC1(c2ccc(Cl)cc2)CN(c2ccccc2)C2=[N+]1CCS2 (centres undefined)	i	i	i	75*	i
O=[N+]([O-])c1ccc2nc(Cl)nc(-c3ccccc3)c2c1	i	i	i	i	i
CCn1cc(CN2CCCC(C(=O)Nc3cccc(-c4cc5ccccc5[nH]4)c3)C2)c(C)n1 (centres undefined)	i	i	i	i	i
CN(CC(=O)Nc1cccc(F)c1)C(=O)c1ccc(COc2ccccc2)o1	i	i	i	i	i
COc1ccc(NC(=O)c2c[nH]n3c(=O)cc(C4CCN(C(=O)OC(C)(C)C)CC4)nc23)cc1Cl	i	-7*	i	i	i
COc1ccc(N2CCN(C(=O)c3ccc(N(C)S(=O)(=O)c4ccc(OC)cc4)cc3)CC2)cc1	i	i	i	i	i
Nc1cc(=O)nc(SCC(=O)N2CCN(c3ccccc3)CC2)n1-c1ccc(F)cc1	i	-6*	i	i	i
CC(Oc1ccccc1)C(=O)N(CCC1=CCCCC1)c1c(N)n(Cc2ccccc2)c(=O)[nH]c1=O (centres undefined)	i	i	i	i	i
CCN1CCN(CC(=O)N2c3ccccc3Sc3ccccc32)CC1	i	i	i	i	i
COc1ccc(C)c2sc(N(CCCN(C)C)C(=O)c3ccc(S(=O)(=O)N4CCc5ccccc5C4)cc3)nc12	i	i	i	i	i
COc1ccc(CCC(=O)Nc2cc(Cl)ccc2N2CCN(C)CC2)cc1	i	i	12*	i	i
COc1ccc(CCC(C)NCC2CCCCC2)cc1 (centres undefined)	i	-7*	i	i	i
COc1ccccc1CN1CC(C(=O)NCc2c(F)ccc(C)c2F)CCC1=O (centres undefined)	i	i	i	i	i
O=S(=O)(c1ccccc1Cl)N1CCC(Cc2ccccc2)CC1	i	i	20*	i	i
CN(CC(=O)Nc1cccc(F)c1)C(=O)c1cc([N+](=O)[O-])ccc1N1CCCCC1	i	i	i	i	i
SMILES	TRPC6 activator	TRPC4 block	TRPC4 potent	TRPC4 act	TRPC6 inhibitor
CCCCNCCCOc1cccc(Cl)c1	i	i	i	i	i
CC(NC(=O)c1ccccc1F)C12CC3CC(CC(C3)C1)C2 (centres undefined)	i	i	i	i	i
COc1ccc(Nc2cc(C)nc3ccc(OC)cc23)cc1	i	-6*	i	i	i
CSCCC(NC(=O)c1ccco1)C(=O)N1CCN(Cc2ccccc2)CC1 (centres undefined)	i	i	i	i	i
CC(C)CCOc1ccc(C(=O)NCC(c2ccco2)N(C)C)cc1 (centres undefined)	i	-7*	i	i	i
O=C(OCC(=O)N1CCCc2ccccc21)c1ccc(C(F)(F)F)cc1	i	i	i	i	i
CCCCN(CC)CCNC(=S)Nc1ccc2nc(N3CCN(C)CC3)cc(C)c2c1	i	i	i	66*	i
COc1c2ccoc2nc2c(OC)c(O)ccc12	i	i	i	i	i
CCCCSc1nc2sc3c(c2c(=O)n1-c1ccccc1)CCN(C)C3	i	i	i	i	i
Nc1nc(-c2cc(O)ccc2[N+](=O)[O-])cc(-c2ccccc2)c1[N+](=O)[O-]	i	i	i	i	i
O=C(N/N=C/C(Br)=C/c1ccccc1)c1ccccc1[N+](=O)[O-]	i	i	12*	i	i
COc1ccc(C(NC(=O)C2CCCCC2)c2c(O)ccc3ccccc23)cc1 (centres undefined)	i	i	i	i	i
CCOC(=O)c1c(NC(=O)C2CC(Cl)=CCC2C(=O)O)sc2c1CCCCC2 (centres undefined)	i	-6*	i	i	i
CCn1c(CN2CCN(C(c3ccccc3)c3ccccc3)CC2)nc2c1c(=O)n(C)c(=O)n2C	i	i	17*	i	i
CN1CCN(Cc2c(C(=O)N/N=C/c3cccc(Br)c3)nnn2-c2nonc2N)CC1	i	i	i	43*	i
O=C(Cc1ccc([N+](=O)[O-])cc1)Nc1ccc2c(c1)OCO2	i	i	i	i	i
Cc1c(Cl)cccc1NC(=S)NCC(c1cccnc1)N(C)C (centres undefined)	i	i	i	85*	i
COCC1CCN(Cc2cn(-c3ccccc3F)nc2-c2cc(C)sc2C)CC1	i	i	i	96*	i
CCOc1ccccc1-n1c(SCC(=O)Nc2nccs2)nnc1-c1ccoc1C	i	-6*	i	i	i
CC1(C)CC(=O)C(C(C2=C(O)CC(C)(C)CC2=O)c2ccc(Cl)c([N+](=O)[O-])c2)C(=O)C1 (centres undefined)	i	i	i	46*	i
O=C1c2ccccc2S(=O)(=O)c2cc(N3CCc4ccccc4C3)ccc21	i	i	i	i	i
Cc1cc(OCc2cc(C(=O)NCCN3CCCCC3CO)no2)cc(C)c1Cl (centres undefined)	i	-7*	i	i	i
O=C(CN1CCCCCC1)Nc1ccccc1Oc1ccccc1	i	-6*	i	i	i
